The values below come from ChEMBL document CHEMBL1151960, “(Nitrooxyacyloxy)methyl esters of aspirin as novel nitric oxide releasing aspirins” (J Med Chem, 2009).

The subject of data set [1] is Aorta. The data set can be described thus: Vasodilatory activity in Wistar rat endothelium-denuded thoracic aortic ring assessed as inhibition of phenylephrine-induced contraction […]. In kind it is functional, tissue-based. The gist of the method: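 Endothelium-denuded rat aorta strips are precontracted with phenylephrine. At the plateau, cumulative concentrations of test agent in DMSO are added. Relaxation is recorded isometrically and reported as EC50 ± SEM (μM). In a separate series, 1 μM ODQ is added 5 min before contraction, giving at least 30 min of preincubation before the vasodilator. At least five experiments.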

The test system of data set [2] is Aorta. In words: Vasodilatory activity in Wistar rat endothelium-denuded thoracic aortic ring assessed as inhibition of phenylephrine-induced contraction at 100 uM preincubated for 30 mins before phenylephrine addition in presence of 1 uM 1H-[1,2,4]oxadiazolo[4,3-a]quinoxalin-1-one. Set-up: scale not given: the % may be the effect or the level left. In kind it is functional.

Data set [3] is described as follows: Chemical stability in acidic medium at pH 1 assessed as unchanged drug level at 0.5 mM after 3 hrs by RP-HPLC analysis. In kind it is physicochemical. The settings on record: read-out: Stability. The gist of the method:
(§1)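 A 0.5 mM acetonitrile solution (2 mL) is diluted to 10 mL with HCl (pH 1.0) or 50 mM phosphate buffer (pH 7.4) and held at 37 ± 0.5 °C. Aliquots are taken over time for RP-HPLC (C18 column, acetonitrile/water gradient with 0.1% TFA). Performed in triplicate.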

A short description of data set [4]: Chemical stability in phosphate buffer at pH 7.4 assessed as unchanged drug level at 0.5 mM after 3 hrs by RP-HPLC analysis. In kind it is physicochemical. To be noted: read-out: Stability. In outline:
as §1

A short description of data set [5]: Metabolic stability in human serum assessed as half life at 250 uM by RP-HPLC analysis. In kind it is ADME, cell-free.
In data set [6] the test system is Serum. In words: Metabolic stability in human serum assessed as maximal amount of aspirin released at 250 uM by RP-HPLC analysis. In kind it is ADME, cell-free.
The test system of data set [7] is Platelet. The data set can be described thus: (§2) Antiaggregatory activity in human platelet rich plasma assessed as inhibition of collagen-induced platelet aggregation preincubated 10 mins before collagen challenge. In kind it is functional. The gist of the method:
(§3)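 Platelet-rich plasma from citrated blood spun at 210g for 20 min. Compound in 0.5% DMSO vehicle preincubated 10 min, then submaximal collagen (0.8–1.5 μg/mL). Light-transmission aggregometry with stirring at 1000 rpm, 37 °C, recorded for 10 min. Read-out is % inhibition versus vehicle control; IC50 by nonlinear regression, else % inhibition at 300 μM top concentration. At least five experiments.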

Data set [8] in a line: Antiaggregatory activity in human platelet rich plasma assessed as inhibition of collagen-induced platelet aggregation at 300 uM preincubated 10 mins before collagen challenge. In kind it is functional. In outline: as §3
For data set [9], the system named is Aorta. The data set can be described thus: Vasodilatory activity in Wistar rat endothelium-denuded thoracic aortic ring assessed as inhibition of phenylephrine-induced contraction at 30 uM preincubated for 30 mins before phenylephrine addition in presence of 1 uM 1H-[1,2,4]oxadiazolo[4,3-a]quinoxalin-1-one. In kind it is functional. Details: scale not given: the % may be the effect or the level left.

Data set [10] in a line: as §2. In kind it is functional. The gist of the method:
as §3

Molecules are shown by their SMILES. A value given as a limit tells only on which side of the number the result lay.

For orientation: EC50 means the concentration that produces a half-maximal response. As to `O=C(O)c1ccc(CCCO[N+](=O)[O-])cc1`, the Activity result in data set [1] is “Dose-dependent effect”; in data set [2], under 50%. Further, the EC50 in [1] was found to be 0.51 µM.
A word on the half-life: it is the time in which the quantity being followed falls by half. One may read the inhibition as how much of the control response was suppressed. Consider `CC(=O)Oc1ccccc1C(=O)OCOC(=O)CCCCC(CO[N+](=O)[O-])O[N+](=O)[O-]` (centres undefined), for which the remaining at 3 h, 500 µM in data set [3] and in [4] was 99% in each case. Moreover, the half-life at 250 µM in [5] was under 1 min. The Activity is 9.8% in data set [6], “Dose-dependent effect” in data set [7], “Dose-dependent effect” in data set [1] and under 50% in [9]. The inhibition at 300 µM in data set [8] is 36%. Besides, the EC50 in data set [1] worked out at 0.52 µM.
Take `O=C(O)c1ccc(CC(CO[N+](=O)[O-])O[N+](=O)[O-])cc1` (centres undefined): in [1], the Activity entry is “Dose-dependent effect” and the concentration for a half-maximal effect (EC50) was 0.33 µM. In data set [2], the Activity is under 50%.
In the same order, the values of `O=C(O)c1cccc(CO[N+](=O)[O-])n1` are “Dose-dependent effect”, 12 µM and under 50%.
Turning to `CC(=O)Oc1ccccc1C(=O)OCOC(=O)CCCCCO[N+](=O)[O-]`, the remaining at 3 h, 500 µM in data set [3] and in data set [4] was 99% in each case. Besides, the half-life at 250 µM in data set [5] is under 1 min. The Activity in data set [6] is 10.1%; in [7], “Dose-dependent effect”; in data set [1] it was “Dose-dependent effect”; in [9], under 50%. The inhibition at 300 µM in data set [8] is 17%. For the same compound, the concentration giving a half-maximal response (EC50) in data set [1] was 1.2 µM.
As usually defined, the IC50 is the concentration that gives 50% inhibition. With `CC(=O)Oc1ccccc1C(=O)OCOC(=O)c1cccc(OCCCO[N+](=O)[O-])c1`, the figures for the remaining at 3 h, 500 µM in [3] and in data set [4] were 99% and 98%, respectively. The half-life at 250 µM in data set [5] is 1.4 min. Besides, the Activity was 48.3% in [6], “Dose-dependent effect” in [7], “Dose-dependent effect” in data set [1] and under 50% in data set [9]. The 50% inhibitory concentration (IC50) in [10] is 100 µM. Also, the EC50 in [1] was 0.14 µM.
On to `CC(=O)Oc1ccccc1C(=O)OCOC(=O)c1ccc(CC(CO[N+](=O)[O-])O[N+](=O)[O-])cc1` (centres undefined), for which the remaining at 3 h, 500 µM in data set [3] and in data set [4] was 99% each time. Besides, in data set [5], the half-life at 250 µM amounted to 3.4 min. In addition, the Activity is 34.2% in data set [6], “Dose-dependent effect” in data set [7], “Dose-dependent effect” in data set [1] and under 50% in data set [9]. Further, in data set [10], the IC50 is 97 µM. In addition, the EC50 in data set [1] amounted to 0.052 µM.
Turning to `CC(=O)Oc1ccccc1C(=O)OCOC(=O)c1ccc(OCC(CO[N+](=O)[O-])O[N+](=O)[O-])cc1` (centres undefined), the remaining at 3 h, 500 µM in [3] and in [4] was 99% in each case. Also, in data set [5], the half-life at 250 µM was 5.4 min. Besides, the Activity is 22.4% in data set [6], “Dose-dependent effect” in data set [7], “Dose-dependent effect” in [1] and under 50% in data set [9]. In addition, in data set [10], the IC50 was 140 µM. Also, in [1], the concentration for a half-maximal effect (EC50) worked out at 0.041 µM.
`CC(=O)Oc1ccccc1C(=O)OCOC(=O)c1ccc(SCCCO[N+](=O)[O-])cc1`: the remaining at 3 h, 500 µM in data set [3] and in data set [4] was 99% throughout. In addition, in data set [5], the half-life at 250 µM was determined as 2.4 min. In addition, the Activity in [6] was 61.7%; in [7] it was “Dose-dependent effect”; in data set [1] it was “Dose-dependent effect”; in [9], under 50%. The IC50 in [10] was determined as 45 µM. The EC50 in data set [1] is 0.15 µM.
Turning to `CC(=O)Oc1ccccc1C(=O)OCOC(=O)c1ccc(OCCCO[N+](=O)[O-])cc1`, the remaining at 3 h, 500 µM in data set [3] and in data set [4] was 99% each time. Also, the half-life at 250 µM in data set [5] amounted to 3.4 min. The Activity was 39.8% in [6], “Dose-dependent effect” in data set [7], “Dose-dependent effect” in data set [1] and under 50% in data set [9]. The IC50 in [10] was found to be 138 µM. Further, in [1], the EC50 was 0.017 µM.
Turning to `O=C(O)c1ccccc1OCCCO[N+](=O)[O-]`, in data set [1], the Activity result was “Dose-dependent effect” and the EC50 worked out at 20 µM. The Activity in [2] was under 50%.
On to `CC(=O)Oc1ccccc1C(=O)OCOC(=O)c1ccccc1OCCCO[N+](=O)[O-]`, for which the remaining at 3 h, 500 µM was 99% in data set [3] and 98% in data set [4]. Moreover, in data set [5], the half-life at 250 µM was under 1 min. Besides, the Activity in [6] is 5%; in data set [7], “Dose-dependent effect”; in data set [1], “Dose-dependent effect”; in data set [9], under 50%. Moreover, in data set [10], the IC50 stood at 163 µM. For the same compound, the EC50 in [1] worked out at 4 µM.
`O=C(O)c1ccc(S(=O)(=O)CCCO[N+](=O)[O-])cc1`: the Activity result in data set [1] was “Dose-dependent effect”; in data set [2], under 50%. In data set [1], the EC50 is 20 µM.
As for `CC(=O)Oc1ccccc1C(=O)OCOC(=O)c1ccc(SCC(CO[N+](=O)[O-])O[N+](=O)[O-])cc1` (centres undefined), the remaining at 3 h, 500 µM in data set [3] and in [4] was 98% throughout. Further, the half-life at 250 µM in data set [5] worked out at 4.6 min. Besides, the Activity in data set [6] is 43%; in data set [7], “Dose-dependent effect”; in data set [1], “Dose-dependent effect”; in data set [9], under 50%. Further, the IC50 in [10] came to 129 µM. Moreover, the EC50 in data set [1] was determined as 0.1 µM.
`O=C(O)c1ccc([S+]([O-])CCCO[N+](=O)[O-])cc1` (centres undefined): in data set [1], the Activity result was “Dose-dependent effect” and the EC50 amounted to 6 µM. For the same compound, the Activity in data set [2] is given as under 50%.
As for `CC(=O)Oc1ccccc1C(=O)OCOC(=O)c1ccc([S+]([O-])CCCO[N+](=O)[O-])cc1` (centres undefined), the remaining at 3 h, 500 µM in data set [3] came to 98%; in data set [4] it was 90%. The half-life at 250 µM in [5] is under 1 min. Besides, the Activity in data set [6] was 70.7%; in data set [7] it was “Dose-dependent effect”; in data set [1] it was “Dose-dependent effect”; in [9] it was under 50%. Besides, the IC50 in data set [10] came out at 72 µM. The EC50 in [1] was 0.47 µM.
On to `CC(=O)Oc1ccccc1C(=O)OCOC(=O)c1ccc(S(=O)(=O)CCCO[N+](=O)[O-])cc1`, for which the remaining at 3 h, 500 µM is 98% in data set [3] and 70% in data set [4]. Also, the half-life at 250 µM in data set [5] is under 1 min. In addition, the Activity in [6] is 59.2%; in data set [7] it was “Dose-dependent effect”; in data set [1] it was “Dose-dependent effect”; in data set [9], under 50%. In addition, the IC50 in [10] amounted to 38 µM. For the same compound, the EC50 in data set [1] stood at 0.36 µM.
As for `O=C(O)c1cccc(OCCCO[N+](=O)[O-])c1`, in data set [1], the Activity result was “Dose-dependent effect” and the half-maximal effective concentration (EC50) was determined as 3.8 µM. In addition, in data set [2], the Activity is given as under 50%.
In the same order, the values of `O=C(O)CCCCCCO[N+](=O)[O-]` are “Dose-dependent effect”, 20 µM and under 50%.
As for `CC(=O)Oc1ccccc1C(=O)OCOC(=O)c1ccc(CCCO[N+](=O)[O-])cc1`, the remaining at 3 h, 500 µM in data set [3] came to 98%; in data set [4] it was 100%. In [5], the half-life at 250 µM amounted to 1.9 min. The Activity in data set [6] is 65.2%; in [7], “Dose-dependent effect”; in data set [1], “Dose-dependent effect”; in [9], under 50%. The IC50 in data set [10] is 41 µM. For the same compound, in [1], the concentration giving a half-maximal response (EC50) was 0.075 µM.
Take `CC(=O)Oc1ccccc1C(=O)O` [ASPIRIN]: the remaining at 3 h, 500 µM in [3] and in [4] was 90% throughout. Moreover, the half-life at 250 µM in data set [5] is 63 min. Further, the IC50 in [10] is 54 µM. The Activity entry in data set [7] is “Dose-dependent effect”.
On to `O=C(O)CCCCCO[N+](=O)[O-]`, for which, in data set [1], the Activity result is “Dose-dependent effect” and the EC50 is 8.3 µM. Also, in [2], the Activity is under 50%.
For the compound `CC(=O)Oc1ccccc1C(=O)OCOC(=O)c1cccc(CO[N+](=O)[O-])n1`, the remaining at 3 h, 500 µM in data set [3] worked out at 84%; in [4], 60%. Moreover, the half-life at 250 µM in data set [5] is under 1 min. For the same compound, the Activity was 58% in data set [6], “Dose-dependent effect” in data set [7], “Dose-dependent effect” in data set [1] and under 50% in [9]. Moreover, the concentration for half-maximal inhibition (IC50) in data set [10] was 20 µM. In data set [1], the concentration for a half-maximal effect (EC50) was found to be 0.82 µM.
